“And” between values parts separate entries of the source, which are not always exact repeats. Equal values may be shown once.
Test: yeast TOR reporter LAP4-GFP retest – cell-based, third cherry pick, flow cytometry, confirmation (AID 504338);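 note: ratio to plate DMSO wells so 100% equals DMSO level rather than 0%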
Settings: S. cerevisiae LAP4-GFP strain, 3 h, at 10 µM, active compounds read high;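 active = GFP response vs DMSO above 150% with enough events counted; inconclusive = fewer than 70 events counted for a yeast strain; inactive = the rest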
In short: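 Assay system – yeast LAP4-GFP strain · Buffer or medium – synthetic complete medium · Times – compound exposure for 3 h at 30 °C · Technique – flow cytometric GFP fluorescence · Evaluation – median GFP fluorescence as percent of plate DMSO-well average · Benchmarks – rapamycin 400 ng/mL as positive control, DMSO wells as reference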

GFP response vs DMSO, inactive:
N#Cc1c(N)nc(N)nc1Nc1ccc(Br)cc1 104%
CS(=O)(=O)c1nc(-c2ccc(F)cc2)cc(C(F)(F)F)n1 144%
COc1ccccc1-c1cc(C(F)(F)F)nc(S(=O)(=O)CCCC(=O)NC(C)C)n1 101% and 104%
C[n+]1cccc2cccc([O-])c21 107%
O=C(Nc1ccccc1)O/N=C1/CCCc2occc21 107%
COCCCNc1nc(N)c([N+](=O)[O-])c(Nc2ccccc2OC)n1 106%
COCC(C)NC(=O)CCS(=O)(=O)c1nc(-c2ccc(OC)cc2)cc(C(F)(F)F)n1 (configuration not stated) 104%
C/C(=N\NC(=O)c1ccccc1)c1ccccc1F 106%
NC(=O)COc1cccc2cccnc12 103%
COc1ccccc1Nc1nc(NCC(C)C)nc(N)c1[N+](=O)[O-] 104%
CC(=O)Nn1cnc2c(c1=O)C1(CCCC1)Cc1ccccc1-2 103%
CC(=O)NC(C)c1cc(Cl)c2cccnc2c1O (configuration not stated) 101%
Cc1nc(Nc2ccc(Cl)cc2)c(C#N)c(=O)[nH]1 107%
O=C(O)CCS(=O)(=O)c1nc(-c2cccs2)cc(C(F)(F)F)n1 115%
O=C(Nc1cccc2ccccc12)ON=C1CCCCC1 112%
COC(=O)c1cc(=O)c2cccc(OC)c2[nH]1 101%
COc1ccc(NC(=O)O/N=C2/CCCc3ccc(OC)cc32)cc1 107%
Cc1cc(C)c2ccc(N)nc2c1O 97.2%
O=C(N/N=C/c1ccccc1F)c1cccc2ccccc12 104%
CCN(CC)C(=O)Oc1ccnc2cc(Cl)ccc12 101%
COc1cccc(N/C(C)=C/C(=O)c2ccc(Br)cc2)c1 103%
COc1ccc(OC)c2c(C)cc(C)nc12 103%

— PubChem BioAssay AID504338 (NMMLSC, 2011)
